Drawing on ChEMBL document CHEMBL3286272, “Synthesis, biological, and biophysical studies of DAG-indololactones designed as selective activators of RasGRP” (Bioorg Med Chem, 2014), this text covers Ratio Ki, Activity and Ki for five compounds.

Each structure is given as a SMILES string. Activity calls are given as the source filed them. The calls are words filed in the database; no cut-off is given here.

The species named for one assay is Homo sapiens. The assay can be described thus: Selectivity ratio of Ki for recombinant human PKC-epsilon to Ki for recombinant human GFP-tagged RasGRP3.
The target of assay [1] is T1, Ras guanyl-releasing protein 3 (Homo sapiens) (UniProt Q8IV61).
T1 sequence (whole entry): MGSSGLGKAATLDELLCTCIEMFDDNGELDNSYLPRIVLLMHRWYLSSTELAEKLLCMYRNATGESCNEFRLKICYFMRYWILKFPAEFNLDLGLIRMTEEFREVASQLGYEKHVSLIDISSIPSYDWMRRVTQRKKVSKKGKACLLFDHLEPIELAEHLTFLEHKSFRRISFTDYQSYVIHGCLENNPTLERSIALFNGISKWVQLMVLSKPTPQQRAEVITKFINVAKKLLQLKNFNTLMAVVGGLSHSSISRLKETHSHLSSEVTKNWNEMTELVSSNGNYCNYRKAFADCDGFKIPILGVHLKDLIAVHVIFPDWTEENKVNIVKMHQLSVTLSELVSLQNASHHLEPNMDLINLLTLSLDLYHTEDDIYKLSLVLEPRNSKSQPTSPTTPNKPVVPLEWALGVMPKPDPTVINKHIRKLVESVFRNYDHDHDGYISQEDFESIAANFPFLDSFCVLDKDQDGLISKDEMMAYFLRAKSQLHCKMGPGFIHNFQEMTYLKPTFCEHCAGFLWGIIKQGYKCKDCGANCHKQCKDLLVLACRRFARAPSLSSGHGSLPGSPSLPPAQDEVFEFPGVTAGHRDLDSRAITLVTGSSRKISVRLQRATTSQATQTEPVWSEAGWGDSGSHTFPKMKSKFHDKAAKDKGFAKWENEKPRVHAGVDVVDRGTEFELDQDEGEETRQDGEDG
Briefly: Activation of RasGRP3 in human Ramos cells assessed as ERK1/2 phosphorylation at 10000 nM after 30 mins by Western blot analysis. The format is cell-based. Summed up: (§1)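 Ramos cells in RPMI-1640 with 10% FBS and 1% L-glutamine, plated at 300,000 cells/ml, were exposed after 24 h to 0.01, 0.1, 1 and 10 μM compound for 30 min. Lysates were made in PBS with 0.5% Triton X-100 and sonicated. 7.5 μg protein was run on 10% Tris-glycine gels, blotted to nitrocellulose, probed overnight with phospho-specific primary antibodies and detected by ECL.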
(In general: In western blotting, separated proteins are transferred to a membrane and probed.)

Assay [2] has as its target Protein kinase C (PKC) (Homo sapiens) (UniProt O94806+P41743+P17252+P05129+Q05655+P05771+Q05513+Q02156+P24723+Q15139+Q04759). Briefly: Activation of PKC in human Ramos cells assessed as PKD1 phosphorylation at S744/S748 at 10000 nM after 30 mins by Western blot analysis. In kind it is cell-based. Put shortly:
as §1

Assay [3] has as its target Protein kinase C alpha type (Homo sapiens, UniProt P17252). The assay can be described thus: Displacement of [3H]PDBu from recombinant human PKC-alpha after 5 mins by scintillation counting analysis in presence of phosphatidylserine. Put shortly: (§2)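 [3H]PDBu binding competition with 100 μg/ml phosphatidylserine present; PKCα and RasGRP1-C1 assayed at 37°C for stability. Values are mean ± SEM of triplicate independent experiments.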
(Displacement assays read how much labelled ligand stays bound in the presence of the test substance.)

Assay [4] addresses T2, Protein kinase C epsilon type (Homo sapiens, UniProt Q02156).
T2 sequence (Q02156 whole entry): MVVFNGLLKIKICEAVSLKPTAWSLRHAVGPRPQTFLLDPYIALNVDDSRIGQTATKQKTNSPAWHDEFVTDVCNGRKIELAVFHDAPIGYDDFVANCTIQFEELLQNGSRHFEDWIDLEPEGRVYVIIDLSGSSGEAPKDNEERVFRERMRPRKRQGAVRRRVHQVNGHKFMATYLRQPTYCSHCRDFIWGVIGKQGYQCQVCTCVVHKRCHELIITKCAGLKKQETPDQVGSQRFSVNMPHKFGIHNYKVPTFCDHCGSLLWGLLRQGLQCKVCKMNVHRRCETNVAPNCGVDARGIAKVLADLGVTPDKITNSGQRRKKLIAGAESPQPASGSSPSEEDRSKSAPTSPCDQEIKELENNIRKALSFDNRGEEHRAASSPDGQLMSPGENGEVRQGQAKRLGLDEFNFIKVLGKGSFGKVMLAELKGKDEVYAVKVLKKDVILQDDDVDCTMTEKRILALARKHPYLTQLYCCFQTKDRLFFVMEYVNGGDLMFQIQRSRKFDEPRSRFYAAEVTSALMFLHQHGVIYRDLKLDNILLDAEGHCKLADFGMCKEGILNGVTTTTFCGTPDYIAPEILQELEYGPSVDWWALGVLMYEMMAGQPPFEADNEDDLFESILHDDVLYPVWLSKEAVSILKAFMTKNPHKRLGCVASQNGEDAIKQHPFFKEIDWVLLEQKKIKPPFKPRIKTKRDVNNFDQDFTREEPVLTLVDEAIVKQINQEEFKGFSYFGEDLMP
The assay can be described thus: Displacement of [3H]PDBu from recombinant human PKC-epsilon after 5 mins by scintillation counting analysis in presence of phosphatidylserine. Put shortly:
as §2

For assay [5], the target named is T1, Ras guanyl-releasing protein 3 (Homo sapiens). Briefly: Binding affinity to recombinant human GFP-tagged RasGRP3 expressed in human LNCAP cells assessed as induction of protein translocation from plasma membrane to internal membrane at 10000 nM after 2 to 10 mins by confocal microscopic analysis. In kind it is cell-based. Put shortly:
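LNCaP cells were transiently transfected with human GFP-PKCδ or GFP-RasGRP3 and imaged 24 h later by live confocal microscopy (488 nm excitation) every 30 s for 30 min after 10 μM ligand. Distribution was assessed from representative images. n = 3–6.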

Assay [6] deals with Protein kinase C delta type (Homo sapiens) (UniProt Q05655). The assay can be described thus: Activation of PKC-delta in HEK293 cells overexpressing RasGRP3 assessed as protein phosphorylation at S299 at 0.1 to 30 uM after 30 mins by Western blot analysis. The format is cell-based.
Assay [7] addresses T1, Ras guanyl-releasing protein 3 (Homo sapiens). The assay can be described thus: Activation of RasGRP3 (unknown origin) overexpressed in HEK293 cells assessed as protein phosphorylation at T133 at 0.1 to 30 uM after 30 mins by Western blot analysis. The format is cell-based.
Assay [8] has as its target T3, Ras guanyl-releasing protein 3 (Homo sapiens, UniProt Q8IV61).
T3 sequence (Q8IV61 whole entry): T1 sequence (whole entry)
Briefly: Displacement of [3H]PDBu from recombinant human GFP-tagged RasGRP3 expressed in Escherichia coli BL21 after 5 mins by scintillation counting analysis in presence of phosphatidylserine. Summed up:
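Competition for [3H]PDBu binding to RasGRP3 with 100 μg/ml phosphatidylserine present, run at 18°C to optimize stability. Values are mean ± SEM of triplicate independent experiments.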

Assay [9] addresses Protein kinase C delta type (Homo sapiens) (UniProt Q05655). The assay can be described thus: Activation of PKC-delta in human Ramos cells assessed as protein phosphorylation at S299 at 10000 nM after 30 mins by Western blot analysis. The format is cell-based. Summed up: as §1

Chain of Protein kinase C delta type (Homo sapiens) (Q05655 whole entry, looked up): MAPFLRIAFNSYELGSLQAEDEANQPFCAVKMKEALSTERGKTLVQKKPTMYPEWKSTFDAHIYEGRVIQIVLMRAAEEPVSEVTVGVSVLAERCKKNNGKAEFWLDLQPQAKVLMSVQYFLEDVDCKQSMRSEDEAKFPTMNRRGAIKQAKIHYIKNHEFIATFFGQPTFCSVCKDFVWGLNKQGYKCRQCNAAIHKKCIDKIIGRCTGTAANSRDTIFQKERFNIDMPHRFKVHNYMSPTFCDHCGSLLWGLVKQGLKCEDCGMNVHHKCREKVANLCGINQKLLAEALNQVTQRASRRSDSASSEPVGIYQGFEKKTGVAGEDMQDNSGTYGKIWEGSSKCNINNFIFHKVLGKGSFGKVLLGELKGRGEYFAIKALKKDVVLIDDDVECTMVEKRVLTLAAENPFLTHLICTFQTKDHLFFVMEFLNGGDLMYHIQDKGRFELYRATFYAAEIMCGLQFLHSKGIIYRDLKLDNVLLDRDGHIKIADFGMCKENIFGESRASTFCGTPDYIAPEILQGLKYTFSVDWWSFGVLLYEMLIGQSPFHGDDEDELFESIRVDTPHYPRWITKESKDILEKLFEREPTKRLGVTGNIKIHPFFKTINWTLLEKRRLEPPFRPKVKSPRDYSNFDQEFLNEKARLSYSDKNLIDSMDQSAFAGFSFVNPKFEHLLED

Turning to `CCCC(CCC)C(=O)OCC1(CO)C/C(=C\c2cn(C)c3ccccc23)C(=O)O1` (stereo not given), the Ratio Ki in the assay filed under Homo sapiens was 64. In addition, the result in assay [1], in [2], in assay [5], in [6], in assay [7] and in [9] was Active. The inhibition constant Ki in assay [3] stood at 16.2 nM; in [4], 21.1 nM; in assay [8], 0.33 nM.
Consider `CCCC(CCC)C(=O)OCC1(CO)C/C(=C\c2cccc3ccn(C)c23)C(=O)O1` (stereo not given), for which, in the assay filed under Homo sapiens, the Ratio Ki is 11. For the same compound, the result in [1], in assay [2], in [5], in assay [6], in assay [7] and in assay [9] was Active. Also, the results for the inhibitory constant (Ki) in assay [3], in assay [4] and in assay [8] were 12.9 nM, 11.7 nM and 1.12 nM, respectively.
On to `CCCC(CCC)C(=O)OCC1(CO)C/C(=C\c2ccc3c(ccn3C)c2)C(=O)O1` (stereo not given), for which the Ratio Ki in the assay listed under Homo sapiens is 6.4. Further, the result in assay [1], in assay [2], in assay [5], in assay [6], in assay [7] and in [9] was Active. Further, the inhibitory constant (Ki) in assay [3] was determined as 8.25 nM; in assay [4], 2.17 nM; in assay [8] it was 0.34 nM.
Consider `CCCC(CCC)C(=O)OCC1(CO)C/C(=C\c2cccc3c2ccn3C)C(=O)O1` (stereo not given), for which the Ratio Ki in the assay listed under Homo sapiens amounted to 9. For the same compound, the result in assay [1], in assay [2], in [5], in [6], in [7] and in assay [9] was Active. The Ki in assay [3] came to 17.8 nM; in assay [4] it was 14.6 nM; in [8], 1.63 nM.
On to `CCCC(CCC)C(=O)OCC1(CO)C/C(=C\c2ccc3ccn(C)c3c2)C(=O)O1` (stereo not given), for which, in the assay listed under Homo sapiens, the Ratio Ki turned out to be 6.6. Also, the outcome in assay [1], in [2], in [5], in [6], in assay [7] and in [9] was Active. In addition, the inhibition constant Ki was 7.5 nM in assay [3], 8.08 nM in assay [4] and 1.22 nM in assay [8].

One may read the Ki as the equilibrium dissociation constant of an inhibitor or competing ligand from its target.
